Activity calls are given as the source filed them. No cut-off for these calls is given here.
Assays:
[1] = Dissociation constant, pKa of the compound by UV metric method; format: physicochemical
How it was run: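 UV-metric titration with 0.15 M KCl at 25 °C: pH 12.0–2.0 at 32–26 μM in methanol/water cosolvent, and pH 12.5–8.9 at 30–21 μM in water.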

MCF7 = experiment: Antiproliferative activity against human MCF7 cells assessed as cellular DNA content after 96 hrs by CyQUANT NF fluorescence assay relative to control; format: functional
How it was run: (§1)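 Cells seeded at 750 (HT-29), 250 (PC-3) or 900 (T84, MCF7) cells/well, treated next day with concentration series for 72 h (HT-29, PC-3) or 96 h (T84, MCF7). Relative cell number from cellular DNA content by fluorescent DNA-binding dye. Variable-slope fit; efficiency = maximal inhibition (100% − Bottom) vs untreated; IC50 relative to the compound's own maximal efficiency.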

HT-29 [2] = experiment: Increase in extracellular acidification rate in human HT-29 cells at 10 uM measured for 20 to 150 mins by time-resolved fluorescence assay relative to control; format: functional
How it was run: (§2)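 HT-29 cells seeded 80 000/well, incubated overnight at 37 °C without CO2. Washed and loaded with pH-sensitive time-resolved fluorescence probe in low-buffering medium (1 mM PBS pH 7.4, 20 mM glucose, salts), 10 min at 37 °C, then compound added, wells unsealed. Read 200 min at 37 °C; lifetime converted to pH, rate taken 20–150 min as H+ change/min; n = 8.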

HT-29 [3] = experiment: Induction of ROS generation in human HT-29 cells at 30 uM by CM-H2DCFDA staining-based fluorescence assay; format: functional, cell-based
How it was run: (§3)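 HT-29 (15 000 cells/well) loaded with 50 μM CM-H2DCFDA in PBS for 30 min at 37 °C, washed, then 60 min in phenol red-free DMEM/F-12. 30 μM compound added alone or with NAC 1 mM, GSH 2.5 mM, D3T 25 μM, α-tocopherol 50 μM or ascorbic acid 500 μM. Fluorescence 485/530 nm read kinetically at 37 °C for 22 h; area under curve; means ± SEM, n = 7.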

[4] = biological target: T1, Peroxisome proliferator-activated receptor delta (Homo sapiens, UniProt Q03181); experiment: Competitive binding affinity to PPARbeta/delta (unknown origin) by TR-FRET assay
T1 sequence (Q03181 whole entry): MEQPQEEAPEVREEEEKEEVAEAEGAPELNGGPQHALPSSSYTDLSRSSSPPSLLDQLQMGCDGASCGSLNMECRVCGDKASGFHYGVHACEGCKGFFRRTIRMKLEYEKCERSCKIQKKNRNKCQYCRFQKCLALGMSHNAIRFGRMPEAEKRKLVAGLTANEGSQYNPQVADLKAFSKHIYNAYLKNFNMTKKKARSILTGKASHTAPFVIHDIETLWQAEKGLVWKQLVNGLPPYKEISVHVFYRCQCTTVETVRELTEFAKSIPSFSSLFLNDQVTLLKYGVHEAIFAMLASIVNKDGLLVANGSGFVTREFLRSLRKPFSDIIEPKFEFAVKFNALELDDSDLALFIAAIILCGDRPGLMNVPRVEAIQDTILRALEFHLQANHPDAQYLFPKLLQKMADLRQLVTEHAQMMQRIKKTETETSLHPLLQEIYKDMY

HT-29 [5] = experiment: Antiproliferative activity against human HT-29 cells assessed as cellular DNA content at 20 uM after 48 hrs by CyQUANT NF fluorescence assay in presence of ascorbic acid; format: functional, cell-based
How it was run: (§4)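 HT-29 given concentration series of test compound with or without antioxidant (NAC 1 mM, GSH 2.5 mM, D3T 25 μM, α-tocopherol 50 μM, ascorbic acid 500 μM) for 48 h. Relative cell number from DNA-binding fluorescent dye; means ± SD, n = 4.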

HT-29 [6] = experiment: Downregulation of cyclin A2 expression in human HT-29 cells at 10 uM after 48 hrs by immunoblotting method; format: functional, cell-based
How it was run: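 HT-29 exposed to 10 μM for 48 h; whole-cell lysates immunoblotted for the indicated proteins (total and cleaved PARP for the apoptosis line).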

HT-29 [7] = experiment: Antiproliferative activity against human HT-29 cells assessed as cellular DNA content at 20 uM after 48 hrs by CyQUANT NF fluorescence assay in presence of glutathione; format: functional, cell-based; how it was run: as §4
HT-29 [8] = experiment: Antiproliferative activity against human HT-29 cells assessed as cellular DNA content at 20 uM after 48 hrs by CyQUANT NF fluorescence assay in presence of alpha-tocopherol; format: functional, cell-based; how it was run: as §4
HT-29 [9] = experiment: Induction of ROS generation in human HT-29 cells at 30 uM by CM-H2DCFDA staining-based fluorescence assay in presence of glutathione; format: functional, cell-based; how it was run: as §3
HT-29 [10] = experiment: Increase in extracellular acidification rate in human HT-29 cells at 2 uM measured for 20 to 150 mins by time-resolved fluorescence assay relative to control; format: functional; how it was run: as §2
HT-29 [11] = experiment: Antiproliferative activity against human HT-29 cells assessed as cellular DNA content after 72 hrs by CyQUANT NF fluorescence assay in presence of irinotecan; format: functional, cell-based
How it was run: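 HT-29 exposed 72 h to concentration series of mixtures at ratios 7:0 through 0:7 with the partner drug. Relative cell number from DNA-content fluorescence. IC70 = concentration giving 70% inhibition of total cells (means ± SD, n = 4); isobolograms by Loewe additivity, CI(M) = IC70(Mx)/IC70(x) + IC70(My)/IC70(y).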

[12] = Antiproliferative activity against human PC3 cells assessed as cellular DNA content after 72 hrs by CyQUANT NF fluorescence assay; format: functional, cell-based; conditions: PC-3, 72 h; how it was run: as §1
HT-29 [13] = experiment: Induction of ROS generation in human HT-29 cells at 30 uM by CM-H2DCFDA staining-based fluorescence assay in presence of 3H-1,2-dithiole-3-thione; format: functional, cell-based; how it was run: as §3
HT-29 [14] = experiment: Antiproliferative activity against human HT-29 cells assessed as cellular DNA content after 72 hrs by CyQUANT NF fluorescence assay relative to control; format: functional; how it was run: as §1
[15] = biological target: T2, Peroxisome proliferator-activated receptor gamma (Homo sapiens, UniProt P37231); experiment: Competitive binding affinity to PPARgamma (unknown origin) by TR-FRET assay
T2 sequence (P37231 whole entry): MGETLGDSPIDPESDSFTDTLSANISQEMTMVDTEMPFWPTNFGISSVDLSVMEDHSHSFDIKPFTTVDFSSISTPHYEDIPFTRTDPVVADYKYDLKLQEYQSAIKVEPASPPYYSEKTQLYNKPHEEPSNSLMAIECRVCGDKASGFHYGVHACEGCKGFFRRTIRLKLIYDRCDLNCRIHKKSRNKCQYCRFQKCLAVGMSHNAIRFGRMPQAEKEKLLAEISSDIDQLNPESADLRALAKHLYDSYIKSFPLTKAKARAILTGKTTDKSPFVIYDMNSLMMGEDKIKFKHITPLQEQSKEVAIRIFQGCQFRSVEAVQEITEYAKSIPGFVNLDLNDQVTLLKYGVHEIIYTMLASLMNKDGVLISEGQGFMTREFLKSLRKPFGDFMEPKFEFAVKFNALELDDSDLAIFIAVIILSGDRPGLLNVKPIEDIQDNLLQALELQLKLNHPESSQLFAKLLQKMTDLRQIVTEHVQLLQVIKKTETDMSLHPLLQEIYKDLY

HT-29 [16] = experiment: Induction of cell cycle arrest in human HT-29 cells assessed as accumulation at G2/M phase at 10 uM by flow cytometry (reference value: 21%); format: functional

In the case of `COc1c(CC=C(C)C)c(O)c(C(=O)O)c(CCc2ccccc2)c1CC=C(C)C`, the pKa [1] is reported as 3.5, the Efficacy (MCF7) is reported as 92% and the “fold change (FC)” value (HT-29 [2]) is reported as 6. For the same compound, the Activity (HT-29 [3]) was “Active”, the Ki [4] was 5.2 µM and the Activity (HT-29 [5]) was “Active”. The Activity (HT-29 [6]) was “Active”, the Activity (HT-29 [7]) was “Active” and the Activity (HT-29 [8]) was “Active”. For the same compound, the Activity (HT-29 [9]) was “inactive”, the “fold change (FC)” value (HT-29 [10]) was 3 and the Activity (HT-29 [11]) was “Active”. The IC50 [12] was 16 µM, the Activity (HT-29 [13]) was “inactive” and the Efficacy (HT-29 [14]) was 95%. It also gave a Ki [15] of 0.7 µM and an Activity (HT-29 [16]) of 7%.
